Experimental data: ChEMBL document CHEMBL4130474, “Spirotriazoline oxindoles: A novel chemical scaffold with in vitro anticancer properties” (Eur J Med Chem, 2017)
Active and inactive are the calls of the source. The rule behind the calls is not given here.

Columns and labels:
MCF7 = experiment: Antiproliferative activity in human MCF7 cells incubated for 72 hrs by MTT assay; type: functional, cell-based; settings: MCF7, 72 h
Outline: (§1)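 Cells grown in RPMI 1640 with 10% FBS, penicillin/streptomycin; seeded at 2 × 10⁵ cells/mL, allowed to adhere 24 h, then exposed 72 h to compounds diluted in medium from DMSO stocks. MTT added after medium change, 3 h, formazan dissolved in DMSO, absorbance at 570 nm. Triplicate wells, at least 3 independent experiments; IC50 by non-linear regression.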

HEK-293T = experiment: Antiproliferative activity in human HEK293T cells incubated for 72 hrs by MTT assay; type: cell-based; outline: as §1
MDA-MB-231 = experiment: Antiproliferative activity in human MDA-MB-231 cells incubated for 72 hrs by MTT assay; type: functional, cell-based; settings: MDA-MB-231, 72 h; outline: as §1
[1] = Selectivity index, ratio of IC50 for antiproliferative activity in HEK293T cells to IC50 for antiproliferative activity in human p53 (+/+) human HCT116 cells; type: toxicity, cell-based; settings: HEK293T cells versus p53 (+/+) HCT116 cells, read-out: Ratio IC50
[2] = Selectivity index, ratio of IC50 for antiproliferative activity in HEK293T cells to IC50 for antiproliferative activity in human p53 (-/-) human HCT116 cells; type: toxicity, cell-based; settings: HEK293T cells versus p53 (-/-) HCT116 cells, read-out: Ratio IC50
HCT-116 [3] = experiment: Antiproliferative activity in p53 (-/-) human HCT116 cells incubated for 72 hrs by MTS assay; type: functional, cell-based; settings: HCT-116, 72 h
Outline: (§2)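 HCT116 p53(+/+) or p53(−/−) seeded at 1 × 10⁵ cells/mL, adhered 24 h, then treated 72 h with compounds diluted from DMSO stocks. Viability by MTS (CellTiter96 AQueous) with absorbance at 490 nm. Duplicate wells, three independent experiments; IC50 by non-linear regression.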

[4] = Potency index, ratio of IC50 for antiproliferative activity in human p53 (+/+) human HCT116 cells to IC50 for antiproliferative activity in human MDA-MB-231 cells; type: functional
[5] = Selectivity index, ratio of IC50 for antiproliferative activity in HEK293T cells to IC50 for antiproliferative activity in human MCF7 cells; type: toxicity, cell-based; settings: HEK293T cells versus MCF7 cells, read-out: Ratio IC50
Outline: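 Ratio of HEK 293T IC50 to MCF-7 IC50 from 72 h MTT assays.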

[6] = Potency index, ratio of IC50 for antiproliferative activity in human MCF7 cells to IC50 for antiproliferative activity in human MDA-MB-231 cells; type: functional
HCT-116 [7] = experiment: Antiproliferative activity in p53 (+/+) human HCT116 cells incubated for 72 hrs by MTS assay; type: functional, cell-based; settings: HCT-116, 72 h; outline: as §2
[8] = Selectivity index, ratio of IC50 for antiproliferative activity in HEK293T cells to IC50 for antiproliferative activity in human MDA-MB-231 cells; type: toxicity, cell-based; settings: HEK293T cells versus MDA-MB-231 cells, read-out: Ratio IC50
Outline: (§3)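 Ratio of HEK 293T IC50 to MDA-MB-231 IC50 from 72 h MTT assays.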

[9] = Potency index, ratio of IC50 for antiproliferative activity in human p53 (-/-) human HCT116 cells to IC50 for antiproliferative activity in human MDA-MB-231 cells; type: functional
HCT-116 [10] = experiment: Induction of cell cycle arrest in p53 (+/+) human HCT116 cells assessed as accumulation at G0/G1 phase at antiproliferative IC50 level incubated for 24 hrs by propidium iodide staining based flow cytometry (reference value: 31.87%); type: functional
HCT-116 [11] = experiment: Induction of cell cycle arrest in p53 (+/+) human HCT116 cells assessed as accumulation at G2/M phase at antiproliferative IC50 level incubated for 48 hrs by propidium iodide staining based flow cytometry (reference value: 26.85%); type: functional
[12] = […], ratio of IC50 for antiproliferative activity in HEK293T cells to IC50 for antiproliferative activity in human MDA-MB-231 cells; type: toxicity, cell-based; settings: HEK293T cells versus MDA-MB-231 cells, read-out: Ratio IC50; outline: as §3
HCT-116 [13] = experiment: Induction of apoptosis in p53 (+/+) human HCT116 cells at 2 times antiproliferative IC50 level incubated for 72 hrs by Annexin-V and 7-AAD staining based flow cytometry; type: functional, cell-based
Outline: (§4)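 Cells detached with Accutase and stained with Annexin V/7-AAD (Guava Nexin), 20 min at room temperature in the dark. Flow cytometry, ≥5000 events per sample; three independent experiments.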

HCT-116 [14] = experiment: Induction of cell cycle arrest in p53 (+/+) human HCT116 cells assessed as accumulation at G2/M phase at antiproliferative IC50 level incubated for 24 hrs by propidium iodide staining based flow cytometry (reference value: 25.85%); type: functional
CCD-18Co [15] = experiment: Cytotoxicity in human CCD-18Co cells assessed as reduction in cell viability at antiproliferative IC50 (for p53 (+/+) human HCT116 cells) incubated for 72 hrs by MTS assay; type: cell-based
Outline: (§5)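 CCD-18Co colon fibroblasts grown in DMEM with 10% FBS, penicillin/streptomycin, Glutamax, NEAA. […] Viability by MTS, absorbance at 490 nm. Triplicate wells, at least 2 independent experiments; mean ± SEM.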

HCT-116 [16] = experiment: Induction of cell cycle arrest in p53 (+/+) human HCT116 cells assessed as accumulation at G0/G1 phase at antiproliferative IC50 level incubated for 48 hrs by propidium iodide staining based flow cytometry (reference value: 50.48%); type: functional
CCD-18Co [17] = experiment: Cytotoxicity in human CCD-18Co cells assessed as reduction in cell viability at antiproliferative IC80 (for p53 (+/+) human HCT116 cells) incubated for 72 hrs by MTS assay; type: cell-based; outline: as §5
HCT-116 [18] = experiment: Induction of cell cycle arrest in p53 (+/+) human HCT116 cells assessed as accumulation at S phase at antiproliferative IC50 level incubated for 48 hrs by propidium iodide staining based flow cytometry (reference value: 22.67%); type: functional
HCT-116 [19] = experiment: Induction of apoptosis in p53 (+/+) human HCT116 cells assessed as increase in early apoptotic cells level at antiproliferative IC50 level incubated for 72 hrs by Annexin-V and 7-AAD staining based flow cytometry; type: functional; outline: as §4
HCT-116 [20] = experiment: Induction of cell cycle arrest in p53 (+/+) human HCT116 cells assessed as accumulation at S phase at antiproliferative IC50 level incubated for 24 hrs by propidium iodide staining based flow cytometry (reference value: 38.3%); type: functional
[21] = target: Tumour suppressor p53/oncoprotein Mdm2 (Homo sapiens) (UniProt P04637+Q00987); experiment: Inhibition of p53/MDM2 interaction (unknown origin) transfected in p53 (-/-) human HCT116 cells at 10 uM incubated for 4 hrs by Venus-based bimolecular fluorescence complementation assay
Tumour suppressor p53/oncoprotein Mdm2 (Homo sapiens), sequence (P04637 whole entry, looked up): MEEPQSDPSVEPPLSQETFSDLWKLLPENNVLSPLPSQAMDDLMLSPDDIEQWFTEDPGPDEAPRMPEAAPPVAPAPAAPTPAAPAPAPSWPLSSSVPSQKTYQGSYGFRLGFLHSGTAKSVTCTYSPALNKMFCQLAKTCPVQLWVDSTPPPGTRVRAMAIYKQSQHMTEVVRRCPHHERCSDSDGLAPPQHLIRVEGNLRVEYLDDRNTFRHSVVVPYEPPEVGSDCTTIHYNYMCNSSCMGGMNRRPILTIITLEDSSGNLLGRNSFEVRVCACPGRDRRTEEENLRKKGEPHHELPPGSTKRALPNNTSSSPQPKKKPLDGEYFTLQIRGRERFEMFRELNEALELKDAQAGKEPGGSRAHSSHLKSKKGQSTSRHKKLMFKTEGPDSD
Tumour suppressor p53/oncoprotein Mdm2 (Homo sapiens), sequence (Q00987 whole entry, looked up): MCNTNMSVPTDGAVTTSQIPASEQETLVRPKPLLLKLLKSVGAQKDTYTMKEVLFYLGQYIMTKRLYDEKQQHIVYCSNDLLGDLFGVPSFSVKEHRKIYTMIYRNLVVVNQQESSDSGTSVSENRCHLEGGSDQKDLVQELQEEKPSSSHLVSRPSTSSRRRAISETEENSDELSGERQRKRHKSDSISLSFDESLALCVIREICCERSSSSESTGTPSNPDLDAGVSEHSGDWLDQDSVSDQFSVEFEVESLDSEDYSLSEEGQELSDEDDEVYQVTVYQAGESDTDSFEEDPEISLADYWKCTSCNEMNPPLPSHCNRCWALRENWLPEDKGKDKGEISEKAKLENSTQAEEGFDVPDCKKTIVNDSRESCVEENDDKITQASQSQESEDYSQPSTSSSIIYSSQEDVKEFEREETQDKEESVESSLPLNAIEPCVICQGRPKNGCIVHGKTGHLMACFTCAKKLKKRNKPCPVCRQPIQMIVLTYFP
Outline: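 HCT116 p53(−/−) co-transfected with V1-p53/MDM2-V2 BiFC plasmids using Lipofectamine 2000. Medium replaced 4–6 h after transfection, then compound (final 5 and 10 µM), nutlin-3a, or matched DMSO added; transfection period 24 h. Venus fluorescence read by flow cytometry and normalized to DMSO (100%). Three experiments.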

[22] = Potency index, ratio of IC50 for antiproliferative activity in human p53 (-/-) human HCT116 cells to IC50 for antiproliferative activity in human p53 (+/+) human HCT116; type: functional
HCT-116 [23] = experiment: Increase in p53 protein expression in p53 (+/+) human HCT116 cells at antiproliferative IC50 level incubated for 72 hrs by Western blot; type: functional, cell-based
Outline: (§6)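 Lysed in NP-40 buffer, protein measured by Bradford, separated by 8%/14% SDS-PAGE, blotted to nitrocellulose. Probed overnight at 4 °C with anti-p53 (Pab-240) and anti-MDM2 (SMP-14), then HRP secondary with chemiluminescence. Ponceau S loading control, densitometry; two experiments.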

HCT-116 [24] = experiment: Reduction in MDM2 protein expression in p53 (+/+) human HCT116 cells at antiproliferative IC50 level incubated for 72 hrs by Western blot; type: functional, cell-based; outline: as §6
[25] = Potency index, ratio of IC50 for antiproliferative activity in human MDA-MB-231 cells to IC50 for antiproliferative activity in human MCF7 cells; type: functional
Outline: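 Ratio of MDA-MB-231 IC50 to MCF-7 IC50 from 72 h MTT assays.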

| Structure (SMILES) | IC50 (MCF7) [µM] | IC50 (HEK-293T) [µM] | IC50 (MDA-MB-231) [µM] | selectivity ratio [1] | selectivity ratio [2] | IC50 (HCT-116 [3]) [µM] | Ratio IC50 [4] | selectivity ratio [5] | Ratio IC50 [6] | IC50 (HCT-116 [7]) [µM] | selectivity ratio [8] | Ratio IC50 [9] | selectivity ratio [12] | other results |
| --- | --- | --- | --- | --- | --- | --- | --- | --- | --- | --- | --- | --- | --- | --- |
| O=C1Nc2ccc(Br)cc2C12N(c1ccccc1)N=C(c1ccccc1)N2c1ccc(Cl)cc1 (stereo not drawn) | 16.8 | 21.6 | 5.2 | < 2 | < 2 | 18.2 | >=2.4 | < 2 | >=2.4 | 16.3 | ≥ 2.4 | >=2.4 |  |  |
| O=C1Nc2ccc(Cl)cc2C12N(c1ccccc1)N=C(c1ccccc1)N2c1cccc(Cl)c1 (stereo not drawn) | 9.8 | > 100 | 8.9 | 2.5 to 5.6 | 2.5 to 5.6 | 17.9 |  | 2.5 to 10.2 |  | 16.3 |  |  | ≥ 2.5 | Activity (HCT-116 [10]): 50.11%; Activity (HCT-116 [11]): 13.65%; Activity (HCT-116 [13]): Dose-dependent effect; Activity (HCT-116 [14]): 13.87%; Activity (CCD-18Co [15]): Non-Toxic; Activity (HCT-116 [16]): 58%; Activity (CCD-18Co [17]): 40%; Activity (HCT-116 [18]): 31.34%; fold change (FC) (HCT-116 [19]): 3.1; Activity (HCT-116 [20]): 36.42% |
| O=C1Nc2ccccc2C12N(c1ccccc1)N=C(c1ccccc1)N2c1ccc(Cl)cc1 (stereo not drawn) | 24.1 | > 100 | 10.7 | 2.5 to 4.1 | 2.5 to 4.1 | 18.5 |  | 2.5 to 4.1 |  | 15 |  |  | ≥ 2.5 |  |
| O=C1Nc2ccc(Br)cc2C12N(c1ccccc1Cl)N=C(c1cccc(Cl)c1)N2c1cccc(Cl)c1 (stereo not drawn) | 9.5 | 21.4 | 7.6 | 1.5 | < 2 | 17.7 |  | 2.3 |  | 13.9 |  |  |  | Activity (HCT-116 [10]): 34.54%; inhibition [21]: Active; Activity (HCT-116 [13]): Dose-dependent effect; Ratio IC50 [22]: 1.3; Activity (CCD-18Co [15]): Non-Toxic; Activity (HCT-116 [23]): Active; Activity (HCT-116 [16]): 65.49%; Activity (CCD-18Co [17]): 40%; Activity (HCT-116 [24]): Active; Activity (HCT-116 [18]): 33.41%; fold change (FC) (HCT-116 [19]): 2.8; Activity (HCT-116 [20]): 42.61% |
| O=C1Nc2ccc(Br)cc2C12N(c1ccccc1)N=C(c1ccccc1)N2c1cccc(Cl)c1 (stereo not drawn) | 21.4 | 21.6 | 3.5 | < 2 | < 2 | 17.8 | >=2.4 | < 2 | >=2.4 | 15.7 | ≥ 2.4 | >=2.4 |  |  |
| O=C1Nc2c(Cl)cccc2C12N(c1ccccc1)N=C(c1ccccc1)N2c1ccccc1 (stereo not drawn) | 10.8 | > 100 | 8.9 | 2.5 to 4.2 | 2.5 to 4.2 | 20.1 |  | 2.5 to 9.3 |  | 23.7 |  |  | ≥ 2.5 |  |
| O=C1Nc2ccc(Br)cc2C12N(c1ccccc1)N=C(c1ccccc1)N2c1ccc(F)c(Cl)c1 (stereo not drawn) | 11 | 16.6 | 4.6 | < 2 | < 2 | 15.9 | >=2.4 | < 2 | >=2.4 | 13.5 | ≥ 2.4 | >=2.4 |  |  |
| O=C1Nc2ccc(Br)cc2[C@]12[C@@H](c1ccccc1)C(c1ccccc1)=NN2c1ccccc1 | 7.3 | > 100 | > 100 |  |  |  |  | > 13.7 |  |  |  |  |  | Ratio IC50 [25]: > 13.7 |
